Key:
Assay type in all cases: functional
Staphylococcus aureus [1] = assay: Bactericidal activity against methicillin-resistant Staphylococcus aureus clinical isolate 238 after 24 hrs; conditions: isolate 238, 24 h
Summary of the method: (§1)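 Bactericidal concentration: 0.1 ml from wells at the MIC dilution and the dilutions on either side was streaked onto tryptic soy agar and incubated 24 h. It was taken as the lowest drug concentration giving no growth (100% killing).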

Candida tropicalis = assay: Antimicrobial activity against Candida tropicalis ATCC 750 by broth dilution method
Staphylococcus aureus [2] = assay: Antimicrobial activity against methicillin-resistant Staphylococcus aureus clinical isolate 259 by broth dilution method
Staphylococcus aureus [3] = assay: Antimicrobial activity against methicillin-resistant Staphylococcus aureus clinical isolate 255 by broth dilution method
Staphylococcus aureus [4] = assay: Bactericidal activity against methicillin-resistant Staphylococcus aureus clinical isolate 225 after 24 hrs; conditions: isolate 225, 24 h; summary of the method: as §1
Staphylococcus aureus [5] = assay: Antimicrobial activity against methicillin-resistant Staphylococcus aureus clinical isolate 264 by broth dilution method
Staphylococcus aureus [6] = assay: Antimicrobial activity against methicillin-resistant Staphylococcus aureus clinical isolate 235 by broth dilution method
Staphylococcus aureus [7] = assay: Bactericidal activity against methicillin-resistant Staphylococcus aureus clinical isolate 257 after 24 hrs; conditions: isolate 257, 24 h; summary of the method: as §1
Staphylococcus aureus [8] = assay: Antimicrobial activity against methicillin-resistant Staphylococcus aureus clinical isolate by broth dilution method
Staphylococcus aureus [9] = assay: Antimicrobial activity against methicillin-resistant Staphylococcus aureus clinical isolate 225 by broth dilution method
Staphylococcus aureus [10] = assay: Bactericidal activity against methicillin-resistant Staphylococcus aureus clinical isolate 231 after 24 hrs; conditions: isolate 231, 24 h; summary of the method: as §1
Staphylococcus aureus [11] = assay: Bactericidal activity against methicillin-resistant Staphylococcus aureus clinical isolate 207 after 24 hrs; conditions: isolate 207, 24 h; summary of the method: as §1
Staphylococcus aureus [12] = assay: Antimicrobial activity against methicillin-resistant Staphylococcus aureus clinical isolate 218 by broth dilution method
[13] = system: Staphylococcus epidermidis; assay: Antimicrobial activity against Staphylococcus epidermidis ATCC 12228 by broth dilution method; conditions: for MIC: Staphylococcus epidermidis, ATCC 12228
Staphylococcus aureus [14] = assay: Bactericidal activity against methicillin-resistant Staphylococcus aureus clinical isolate 260 after 24 hrs; conditions: isolate 260, 24 h; summary of the method: as §1
Staphylococcus aureus [15] = assay: Antimicrobial activity against Staphylococcus aureus ATCC 29213 by broth dilution method; conditions: Staphylococcus aureus, ATCC 29213
Staphylococcus aureus [16] = assay: Antimicrobial activity against methicillin-resistant Staphylococcus aureus clinical isolate 227 by broth dilution method
Staphylococcus aureus [17] = assay: Antimicrobial activity against methicillin-resistant Staphylococcus aureus clinical isolate 231 by broth dilution method
Escherichia coli [18] = assay: Bactericidal activity against Escherichia coli ATCC 11229 after 24 hrs; conditions: ATCC 11229, 24 h
Summary of the method: (§2)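 MBC: after MIC determination, 0.1 ml from the MIC well and from two dilutions either side streaked on tryptic soy agar, incubated 24 h; MBC taken as lowest concentration giving no growth (100% kill).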

Staphylococcus aureus [19] = assay: Bactericidal activity against methicillin-resistant Staphylococcus aureus clinical isolate 178 after 24 hrs; conditions: isolate 178, 24 h; summary of the method: as §1
Staphylococcus aureus [20] = assay: Bactericidal activity against methicillin-resistant Staphylococcus aureus clinical isolate 255 after 24 hrs; conditions: isolate 255, 24 h; summary of the method: as §1
Staphylococcus aureus [21] = assay: Antimicrobial activity against methicillin-resistant Staphylococcus aureus clinical isolate 232 by broth dilution method
Staphylococcus aureus [22] = assay: Antimicrobial activity against methicillin-resistant Staphylococcus aureus clinical isolate 260 by broth dilution method
Staphylococcus aureus [23] = assay: Antimicrobial activity against methicillin-resistant Staphylococcus aureus clinical isolate 238 by broth dilution method
[24] = system: Staphylococcus epidermidis; assay: Bactericidal activity against Staphylococcus epidermidis ATCC 12228 after 24 hrs; conditions: ATCC 12228, 24 h; summary of the method: as §2
Staphylococcus aureus [25] = assay: Bactericidal activity against methicillin-resistant Staphylococcus aureus clinical isolate 235 after 24 hrs; conditions: isolate 235, 24 h; summary of the method: as §1
Staphylococcus aureus [26] = assay: Bactericidal activity against methicillin-resistant Staphylococcus aureus clinical isolate 212 after 24 hrs; conditions: isolate 212, 24 h; summary of the method: as §1
Staphylococcus aureus [27] = assay: Bactericidal activity against methicillin-resistant Staphylococcus aureus clinical isolate 232 after 24 hrs; conditions: isolate 232, 24 h; summary of the method: as §1
Nakaseomyces glabratus = assay: Antimicrobial activity against Candida glabrata ATCC 18804 by broth dilution method
Candida albicans = assay: Antimicrobial activity against Candida albicans ATCC 22019 by broth dilution method
Staphylococcus aureus [28] = assay: Antimicrobial activity against methicillin-resistant Staphylococcus aureus clinical isolate 176 by broth dilution method
Staphylococcus aureus [29] = assay: Antimicrobial activity against methicillin-resistant Staphylococcus aureus clinical isolate 236 by broth dilution method
Staphylococcus aureus [30] = assay: Antimicrobial activity against methicillin-resistant Staphylococcus aureus clinical isolate 212 by broth dilution method
Staphylococcus aureus [31] = assay: Antimicrobial activity against methicillin-resistant Staphylococcus aureus clinical isolate 178 by broth dilution method
Staphylococcus aureus [32] = assay: Antimicrobial activity against methicillin-resistant Staphylococcus aureus clinical isolate 215 by broth dilution method
Staphylococcus aureus [33] = assay: Antimicrobial activity against methicillin-resistant Staphylococcus aureus clinical isolate 257 by broth dilution method
Staphylococcus aureus [34] = assay: Antimicrobial activity against methicillin-resistant Staphylococcus aureus clinical isolate 195 by broth dilution method
Candida parapsilosis = assay: Antimicrobial activity against Candida parapsilosis ATCC 90030 by broth dilution method; conditions: Lodderomyces parapsilosis
Staphylococcus aureus [35] = assay: Antimicrobial activity against methicillin-resistant Staphylococcus aureus clinical isolate 207 by broth dilution method
Staphylococcus aureus [36] = assay: Bactericidal activity against methicillin-resistant Staphylococcus aureus clinical isolate 195 after 24 hrs; conditions: isolate 195, 24 h; summary of the method: as §1
Staphylococcus aureus [37] = assay: Bactericidal activity against methicillin-resistant Staphylococcus aureus clinical isolate 259 after 24 hrs; conditions: isolate 259, 24 h; summary of the method: as §1
Staphylococcus aureus [38] = assay: Bactericidal activity against Staphylococcus aureus ATCC 29213 after 24 hrs; conditions: ATCC 29213, 24 h; summary of the method: as §1
Staphylococcus aureus [39] = assay: Bactericidal activity against methicillin-resistant Staphylococcus aureus clinical isolate 215 after 24 hrs; conditions: isolate 215, 24 h; summary of the method: as §1
Staphylococcus aureus [40] = assay: Bactericidal activity against methicillin-resistant Staphylococcus aureus clinical isolate 227 after 24 hrs; conditions: isolate 227, 24 h; summary of the method: as §1
Escherichia coli [41] = assay: Antimicrobial activity against Escherichia coli ATCC 11229 by broth dilution method
Staphylococcus aureus [42] = assay: Bactericidal activity against methicillin-resistant Staphylococcus aureus clinical isolate 176 after 24 hrs; conditions: isolate 176, 24 h; summary of the method: as §1
Staphylococcus aureus [43] = assay: Bactericidal activity against methicillin-resistant Staphylococcus aureus clinical isolate 264 after 24 hrs; conditions: isolate 264, 24 h; summary of the method: as §1
Pseudomonas aeruginosa = assay: Antimicrobial activity against Pseudomonas aeruginosa ATCC 27853 by broth dilution method
Staphylococcus aureus [44] = assay: Antimicrobial activity against methicillin-resistant Staphylococcus aureus clinical isolate 237 by broth dilution method
Staphylococcus aureus [45] = assay: Bactericidal activity against methicillin-resistant Staphylococcus aureus clinical isolate 237 after 24 hrs; conditions: isolate 237, 24 h; summary of the method: as §1
Staphylococcus aureus [46] = assay: Antimicrobial activity against methicillin-resistant Staphylococcus aureus clinical isolate 205 by broth dilution method
Staphylococcus aureus [47] = assay: Bactericidal activity against methicillin-resistant Staphylococcus aureus clinical isolate 236 after 24 hrs; conditions: isolate 236, 24 h; summary of the method: as §1
Staphylococcus aureus [48] = assay: Antimicrobial activity against methicillin-resistant Staphylococcus aureus clinical isolate assessed as resistant isolates by broth dilution method
Staphylococcus aureus [49] = assay: Antimicrobial activity against methicillin-resistant Staphylococcus aureus clinical isolate assessed as susceptible isolates by broth dilution method
Staphylococcus aureus [50] = assay: Bactericidal activity against methicillin-resistant Staphylococcus aureus clinical isolate 218 after 24 hrs; conditions: isolate 218, 24 h; summary of the method: as §1

CCCCCCCCCOc1ccc(CNC(CO)(CO)CO)cc1.Cl
64 µg/mL: MIC (Candida tropicalis) | MBC (Staphylococcus aureus [7]) | MBC (Staphylococcus aureus [11]) | MBC (Staphylococcus aureus [26]) | MBC (Staphylococcus aureus [40])
16 µg/mL: MIC (Staphylococcus aureus [3]) | MBC (Staphylococcus aureus [4]) | MIC90 (Staphylococcus aureus [8]; Staphylococcus aureus) | MIC (Staphylococcus aureus [16]) | MIC (Staphylococcus aureus [21]) | MIC (Staphylococcus aureus [22]) | MBC [24] | MIC (Staphylococcus aureus [31]) | MIC (Staphylococcus aureus [32]) | MIC (Staphylococcus aureus [35]) | MBC (Staphylococcus aureus [38]) | MIC (Escherichia coli [41]; Escherichia coli, ATCC 11229) | MIC (Staphylococcus aureus [44]) | MBC (Staphylococcus aureus [47])
4 µg/mL: MIC (Nakaseomyces glabratus) | MIC (Candida albicans)
4.38: -logMIC (Escherichia coli [41])
4.68: -logMIC [13]
8 µg/mL: MIC (Staphylococcus aureus [2]) | MIC (Staphylococcus aureus [5]) | MIC (Staphylococcus aureus [6]) | MIC50 (Staphylococcus aureus [8]; Staphylococcus aureus) | MIC (Staphylococcus aureus [9]) | MIC (Staphylococcus aureus [12]) | MIC [13] | MIC (Staphylococcus aureus [15]) | MIC (Staphylococcus aureus [17]) | MIC (Staphylococcus aureus [28]) | MIC (Staphylococcus aureus [29]) | MIC (Staphylococcus aureus [33]) | MIC (Staphylococcus aureus [34]) | MIC (Staphylococcus aureus [46])
> 256 µg/mL: MIC (Pseudomonas aeruginosa)
4.529: -logMIC (Staphylococcus aureus [8])
32 µg/mL: MBC (Staphylococcus aureus [1]) | MBC (Staphylococcus aureus [10]) | MBC (Staphylococcus aureus [14]) | MBC (Escherichia coli [18]) | MBC (Staphylococcus aureus [19]) | MBC (Staphylococcus aureus [20]) | MIC (Staphylococcus aureus [23]) | MBC (Staphylococcus aureus [25]) | MBC (Staphylococcus aureus [27]) | MIC (Staphylococcus aureus [30]) | MIC (Candida parapsilosis) | MBC (Staphylococcus aureus [36]) | MBC (Staphylococcus aureus [37]) | MBC (Staphylococcus aureus [39]) | MBC (Staphylococcus aureus [42]) | MBC (Staphylococcus aureus [43]) | MBC (Staphylococcus aureus [45])

O=C(N[C@H](CO)[C@H](O)c1ccc([N+](=O)[O-])cc1)C(Cl)Cl [CHLORAMPHENICOL]
32 µg/mL: MIC90 (Staphylococcus aureus [8]; Staphylococcus aureus) | MIC [13] | MBC (Staphylococcus aureus [14]) | MIC (Staphylococcus aureus [23]) | MBC (Staphylococcus aureus [25]) | MIC (Pseudomonas aeruginosa) | MIC (Staphylococcus aureus [44]) | MBC (Staphylococcus aureus [47])
128 µg/mL: MIC (Staphylococcus aureus [2]) | MBC [24] | MBC (Staphylococcus aureus [26]) | MBC (Staphylococcus aureus [50])
8 µg/mL: MIC (Staphylococcus aureus [5]) | MBC (Staphylococcus aureus [7]) | MIC (Staphylococcus aureus [9]) | MBC (Staphylococcus aureus [20]) | MIC (Staphylococcus aureus [30]) | MIC (Staphylococcus aureus [33]) | MBC (Staphylococcus aureus [37]) | MIC (Staphylococcus aureus [46])
16 µg/mL: MBC (Staphylococcus aureus [1]) | MBC (Staphylococcus aureus [10]) | MBC (Staphylococcus aureus [27]) | MBC (Staphylococcus aureus [45])
512 µg/mL: MBC (Staphylococcus aureus [4])
4 µg/mL: MIC (Staphylococcus aureus [3]) | MIC (Staphylococcus aureus [22]) | MIC (Staphylococcus aureus [31]) | MIC (Staphylococcus aureus [34]) | MIC (Staphylococcus aureus [35])
64 µg/mL: MIC (Staphylococcus aureus [6]) | MIC (Staphylococcus aureus [12]) | MIC (Staphylococcus aureus [16]) | MIC (Staphylococcus aureus [17]) | MIC (Staphylococcus aureus [21]) | MIC (Staphylococcus aureus [28]) | MIC (Staphylococcus aureus [29]) | MIC (Staphylococcus aureus [32]) | MBC (Staphylococcus aureus [43])
56.3%: Activity (Staphylococcus aureus [48])
43.7%: Activity (Staphylococcus aureus [49])

From ChEMBL document CHEMBL2380298, “Synthesis and antimicrobial activity of novel amphiphilic aromatic amino alcohols” (2013)
